≈ marks a conversion by molar mass, not a printed value.
Assays:
[1] = (§1) Apparent permeability across apical to basolateral side in MDCK cells; type: ADME, cell-based, Canis lupus familiaris; conditions: dog
Procedure, shortened: (§2)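 Papp measured in wild-type MDCK cells in both apical-to-basolateral and basolateral-to-apical directions; values expressed in units of 1 × 10–6 cm/sec.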

Topoisomerase IV = Topoisomerase IV (Staphylococcus aureus, UniProt P0C1S7+P0C1U9); assay: Inhibition of Staphylococcus aureus DNA topoisomerase 4; type: protein-complex assay
Staphylococcus aureus [2] = assay: Antibacterial activity against Staphylococcus aureus ATCC 29213; type: functional
Staphylococcus aureus [3] = assay: Antibacterial activity against methicillin-resistant Staphylococcus aureus 509 in po dosed neutropenic CD1 mouse pneumonia model assessed as decrease in bacterial burden in lung administered as bid measured after 24 hrs; type: functional; conditions: for MIC: Staphylococcus aureus, 509, Lung
Procedure, shortened: (§3)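 Neutropenic female CD-1 mice, 6 per group, infected in the lung with the MRSA isolate. Oral dosing began 3 h after challenge at 7.5, 15 and 30 mg/kg BID. Lungs were taken after 24 h of treatment and bacterial burden counted as CFU. Early-control and vehicle-treated groups served as reference. The levofloxacin comparator was given TID subcutaneously.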

DNA gyrase = DNA gyrase (Staphylococcus aureus, UniProt P0A0K8+P20831); assay: Inhibition of Staphylococcus aureus DNA gyrase; type: protein-complex assay
[4] = (§4) Apparent permeability across basolateral to apical side in MDCK cells; type: ADME, cell-based, Canis lupus familiaris; conditions: dog; procedure, shortened: as §2
Plasma [5] = assay: Drug uptake in dog plasma at 3 mg/kg, po by LC-MS/MS analysis; type: ADME, organism-based, Canis lupus familiaris; conditions: in vivo
Procedure, shortened: (§5)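 Prodrug given orally to rat and dog at 3 mg/kg and to monkey at 30 mg/kg. Plasma parent exposure measured, with oral dosing of the parent at the same nominal dose as comparator.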

Streptococcus pneumoniae = assay: Antibacterial activity against Streptococcus pneumoniae ATCC 10015; type: functional
Plasma [6] = assay: Drug uptake in rat plasma at 3 mg/kg, po by LC-MS/MS analysis; type: ADME, organism-based; conditions: in vivo; procedure, shortened: as §5
Plasma [7] = assay: Drug uptake in rat plasma at 1 mg/kg, iv measured at 4 hrs by LC-MS/MS analysis; type: ADME, organism-based; conditions: in vivo
Procedure, shortened: (§6)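 Single IV dose, 1 mg/kg nominal, given to rat, dog and monkey. Plasma sampled over time for both prodrug and parent, with the parent exposure expressed as AUC. Dosing the parent itself IV at the same nominal dose served as the comparator.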

Plasma [8] = assay: Drug uptake in dog plasma at 1 mg/kg, iv measured at 4 hrs by LC-MS/MS analysis; type: ADME, organism-based, Canis lupus familiaris; conditions: in vivo; procedure, shortened: as §6
Plasma [9] = assay: Drug uptake in monkey plasma at 1 mg/kg, iv measured at 4 hrs by LC-MS/MS analysis; type: ADME, organism-based, Macaca mulatta; conditions: rhesus monkey, in vivo; procedure, shortened: as §6
Plasma [10] = assay: Drug uptake in monkey plasma at 30 mg/kg, po by LC-MS/MS analysis; type: ADME, organism-based, Macaca mulatta; conditions: rhesus monkey, in vivo; procedure, shortened: as §5
Staphylococcus aureus [11] = assay: Antibacterial activity against methicillin/levofloxacin-resistant Staphylococcus aureus 156 in po dosed neutropenic CD1 mouse pneumonia model assessed as decrease in bacterial burden in lung administered as bid measured after 24 hrs; type: functional; conditions: for MIC: Staphylococcus aureus, 156, Lung; procedure, shortened: as §3
Enterococcus faecium = assay: Antibacterial activity against Enterococcus faecium ATCC 49624; type: functional
Enterococcus faecalis = assay: Antibacterial activity against Enterococcus faecalis ATCC 29212; type: functional
[12] = Prodrug conversion in human intestine S9 fractions assessed as formation of 1-ethyl-3-[6-fluoro-5-[2-(1-hydroxy-1-methyl-ethyl)pyrimidin-5-yl]-7-[(2R)-tetrahydrofuran-2-yl]-1H-benzimidazol-2-yl]urea by Michaelis-Menten plot analysis; type: ADME, tissue-based
Procedure, shortened: (§7)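 Prodrug incubated across 1 to 1000 μM in liver and intestinal S9 fractions from rat, dog, monkey and human. Formation of the parent compound was followed to characterize conversion kinetics.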

[13] = Prodrug conversion in monkey liver S9 fractions assessed as formation of 1-ethyl-3-[6-fluoro-5-[2-(1-hydroxy-1-methyl-ethyl)pyrimidin-5-yl]-7-[(2R)-tetrahydrofuran-2-yl]-1H-benzimidazol-2-yl]urea by Michaelis-Menten plot analysis; type: ADME, subcellular, Macaca mulatta, Liver S9 fraction; conditions: rhesus monkey; procedure, shortened: as §7
Plasma [14] = assay: Prodrug conversion in monkey plasma assessed as formation of 1-ethyl-3-[6-fluoro-5-[2-(1-hydroxy-1-methyl-ethyl)pyrimidin-5-yl]-7-[(2R)-tetrahydrofuran-2-yl]-1H-benzimidazol-2-yl]urea at 1 mg/kg, iv measured at 4 hrs by LC-MS/MS analysis; type: ADME, organism-based, Macaca mulatta; conditions: rhesus monkey, in vivo; procedure, shortened: as §6
MDCK [15] = assay: as §1; type: ADME, cell-based, Canis lupus familiaris; conditions: dog; procedure, shortened: as §2
[16] = Prodrug conversion in monkey intestine S9 fractions assessed as formation of 1-ethyl-3-[6-fluoro-5-[2-(1-hydroxy-1-methyl-ethyl)pyrimidin-5-yl]-7-[(2R)-tetrahydrofuran-2-yl]-1H-benzimidazol-2-yl]urea by Michaelis-Menten plot analysis; type: ADME, tissue-based, Macaca mulatta; conditions: rhesus monkey; procedure, shortened: as §7
Plasma [17] = assay: Prodrug conversion in monkey plasma assessed as formation of 1-ethyl-3-[6-fluoro-5-[2-(1-hydroxy-1-methyl-ethyl)pyrimidin-5-yl]-7-[(2R)-tetrahydrofuran-2-yl]-1H-benzimidazol-2-yl]urea at 30 mg/kg, po by LC-MS/MS analysis; type: ADME, organism-based, Macaca mulatta; conditions: rhesus monkey, in vivo; procedure, shortened: as §5
Plasma [18] = assay: Prodrug conversion in rat plasma assessed as formation of 1-ethyl-3-[6-fluoro-5-[2-(1-hydroxy-1-methyl-ethyl)pyrimidin-5-yl]-7-[(2R)-tetrahydrofuran-2-yl]-1H-benzimidazol-2-yl]urea at 3 mg/kg, po by LC-MS/MS analysis; type: ADME, organism-based; conditions: in vivo; procedure, shortened: as §5
MDCK [19] = assay: as §4; type: ADME, cell-based, Canis lupus familiaris; conditions: dog; procedure, shortened: as §2
Staphylococcus aureus [20] = assay: Antibacterial activity against methicillin/levofloxacin-resistant Staphylococcus aureus 156 in neutropenic CD1 mouse pneumonia model assessed as decrease in bacterial burden in lung at 30 mg/kg, po bid measured after 24 hrs; type: functional; procedure, shortened: as §3
Liver [21] = assay: Prodrug conversion in dog liver S9 fractions assessed as formation of 1-ethyl-3-[6-fluoro-5-[2-(1-hydroxy-1-methyl-ethyl)pyrimidin-5-yl]-7-[(2R)-tetrahydrofuran-2-yl]-1H-benzimidazol-2-yl]urea by Michaelis-Menten plot analysis; type: ADME, subcellular, Canis lupus familiaris, Liver S9 fraction; procedure, shortened: as §7
Plasma [22] = assay: Prodrug conversion in rat plasma assessed as formation of 1-ethyl-3-[6-fluoro-5-[2-(1-hydroxy-1-methyl-ethyl)pyrimidin-5-yl]-7-[(2R)-tetrahydrofuran-2-yl]-1H-benzimidazol-2-yl]urea at 1 mg/kg, iv measured at 4 hrs by LC-MS/MS analysis; type: ADME, organism-based; conditions: in vivo; procedure, shortened: as §6
Intestine = assay: Prodrug conversion in rat intestine S9 fractions assessed as formation of 1-ethyl-3-[6-fluoro-5-[2-(1-hydroxy-1-methyl-ethyl)pyrimidin-5-yl]-7-[(2R)-tetrahydrofuran-2-yl]-1H-benzimidazol-2-yl]urea by Michaelis-Menten plot analysis; type: ADME, tissue-based; procedure, shortened: as §7
Liver [23] = assay: Prodrug conversion in rat liver S9 fractions assessed as formation of 1-ethyl-3-[6-fluoro-5-[2-(1-hydroxy-1-methyl-ethyl)pyrimidin-5-yl]-7-[(2R)-tetrahydrofuran-2-yl]-1H-benzimidazol-2-yl]urea by Michaelis-Menten plot analysis; type: ADME, subcellular, Liver S9 fraction; procedure, shortened: as §7
[24] = Prodrug conversion in dog intestine S9 fractions assessed as formation of 1-ethyl-3-[6-fluoro-5-[2-(1-hydroxy-1-methyl-ethyl)pyrimidin-5-yl]-7-[(2R)-tetrahydrofuran-2-yl]-1H-benzimidazol-2-yl]urea by Michaelis-Menten plot analysis; type: ADME, tissue-based, Canis lupus familiaris; procedure, shortened: as §7
Plasma [25] = assay: Prodrug conversion in dog plasma assessed as formation of 1-ethyl-3-[6-fluoro-5-[2-(1-hydroxy-1-methyl-ethyl)pyrimidin-5-yl]-7-[(2R)-tetrahydrofuran-2-yl]-1H-benzimidazol-2-yl]urea at 3 mg/kg, po by LC-MS/MS analysis; type: ADME, organism-based, Canis lupus familiaris; conditions: in vivo; procedure, shortened: as §5
[26] = Aqueous solubility of the compound at pH 7; type: physicochemical; conditions: buffer
Liver [27] = assay: Prodrug conversion in human liver S9 fractions assessed as formation of 1-ethyl-3-[6-fluoro-5-[2-(1-hydroxy-1-methyl-ethyl)pyrimidin-5-yl]-7-[(2R)-tetrahydrofuran-2-yl]-1H-benzimidazol-2-yl]urea by Michaelis-Menten plot analysis; type: ADME, subcellular, Liver S9 fraction; procedure, shortened: as §7
Staphylococcus aureus [28] = assay: Antibacterial activity against methicillin-resistant Staphylococcus aureus 509 in neutropenic CD1 mouse pneumonia model assessed as decrease in bacterial burden in lung at 30 mg/kg, po bid measured after 24 hrs; type: functional; procedure, shortened: as §3
Plasma [29] = assay: Prodrug conversion in dog plasma assessed as formation of 1-ethyl-3-[6-fluoro-5-[2-(1-hydroxy-1-methyl-ethyl)pyrimidin-5-yl]-7-[(2R)-tetrahydrofuran-2-yl]-1H-benzimidazol-2-yl]urea at 1 mg/kg, iv measured at 4 hrs by LC-MS/MS analysis; type: ADME, organism-based, Canis lupus familiaris; conditions: in vivo; procedure, shortened: as §6

DNA gyrase, sequence (P0A0K8 whole entry): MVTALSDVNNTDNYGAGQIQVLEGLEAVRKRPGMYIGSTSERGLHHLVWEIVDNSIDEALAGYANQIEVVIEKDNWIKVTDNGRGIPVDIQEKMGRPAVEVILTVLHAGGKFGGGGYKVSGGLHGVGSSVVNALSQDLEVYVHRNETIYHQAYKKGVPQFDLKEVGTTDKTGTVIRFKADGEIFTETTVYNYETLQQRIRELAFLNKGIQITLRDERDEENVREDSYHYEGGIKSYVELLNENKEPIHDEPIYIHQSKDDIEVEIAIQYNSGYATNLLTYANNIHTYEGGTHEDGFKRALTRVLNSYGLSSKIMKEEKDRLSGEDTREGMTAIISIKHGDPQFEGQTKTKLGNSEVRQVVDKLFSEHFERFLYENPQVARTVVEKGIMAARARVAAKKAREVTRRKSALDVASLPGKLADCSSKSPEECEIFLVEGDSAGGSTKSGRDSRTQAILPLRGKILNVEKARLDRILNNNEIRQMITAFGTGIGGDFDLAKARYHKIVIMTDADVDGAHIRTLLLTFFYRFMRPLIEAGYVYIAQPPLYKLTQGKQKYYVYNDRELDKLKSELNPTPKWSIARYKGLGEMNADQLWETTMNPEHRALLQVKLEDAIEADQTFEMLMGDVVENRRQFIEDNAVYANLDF
DNA gyrase, sequence (P20831 whole entry): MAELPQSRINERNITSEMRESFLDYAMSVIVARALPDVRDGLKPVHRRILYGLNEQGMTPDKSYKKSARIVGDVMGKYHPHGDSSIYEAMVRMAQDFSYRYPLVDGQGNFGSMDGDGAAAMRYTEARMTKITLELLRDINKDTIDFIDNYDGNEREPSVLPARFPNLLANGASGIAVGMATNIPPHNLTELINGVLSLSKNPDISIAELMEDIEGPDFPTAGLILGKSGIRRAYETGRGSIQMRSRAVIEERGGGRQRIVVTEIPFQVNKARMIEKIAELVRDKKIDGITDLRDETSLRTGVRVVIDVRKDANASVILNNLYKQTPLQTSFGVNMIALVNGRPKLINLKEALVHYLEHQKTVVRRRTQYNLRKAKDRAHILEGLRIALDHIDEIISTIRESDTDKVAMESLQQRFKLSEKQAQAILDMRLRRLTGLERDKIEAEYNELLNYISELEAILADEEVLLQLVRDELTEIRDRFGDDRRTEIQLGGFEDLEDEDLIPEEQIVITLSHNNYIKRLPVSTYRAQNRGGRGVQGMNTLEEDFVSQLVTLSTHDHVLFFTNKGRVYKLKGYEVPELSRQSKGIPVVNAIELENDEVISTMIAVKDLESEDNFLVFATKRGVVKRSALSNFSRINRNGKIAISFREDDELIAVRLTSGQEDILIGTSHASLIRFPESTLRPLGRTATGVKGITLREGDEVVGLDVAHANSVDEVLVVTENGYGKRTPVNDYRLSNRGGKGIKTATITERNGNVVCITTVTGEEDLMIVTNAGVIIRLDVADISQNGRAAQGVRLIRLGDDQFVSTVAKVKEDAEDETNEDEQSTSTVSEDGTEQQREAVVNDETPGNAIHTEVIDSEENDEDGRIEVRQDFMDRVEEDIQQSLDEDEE
Topoisomerase IV, sequence (P0C1U9 whole entry): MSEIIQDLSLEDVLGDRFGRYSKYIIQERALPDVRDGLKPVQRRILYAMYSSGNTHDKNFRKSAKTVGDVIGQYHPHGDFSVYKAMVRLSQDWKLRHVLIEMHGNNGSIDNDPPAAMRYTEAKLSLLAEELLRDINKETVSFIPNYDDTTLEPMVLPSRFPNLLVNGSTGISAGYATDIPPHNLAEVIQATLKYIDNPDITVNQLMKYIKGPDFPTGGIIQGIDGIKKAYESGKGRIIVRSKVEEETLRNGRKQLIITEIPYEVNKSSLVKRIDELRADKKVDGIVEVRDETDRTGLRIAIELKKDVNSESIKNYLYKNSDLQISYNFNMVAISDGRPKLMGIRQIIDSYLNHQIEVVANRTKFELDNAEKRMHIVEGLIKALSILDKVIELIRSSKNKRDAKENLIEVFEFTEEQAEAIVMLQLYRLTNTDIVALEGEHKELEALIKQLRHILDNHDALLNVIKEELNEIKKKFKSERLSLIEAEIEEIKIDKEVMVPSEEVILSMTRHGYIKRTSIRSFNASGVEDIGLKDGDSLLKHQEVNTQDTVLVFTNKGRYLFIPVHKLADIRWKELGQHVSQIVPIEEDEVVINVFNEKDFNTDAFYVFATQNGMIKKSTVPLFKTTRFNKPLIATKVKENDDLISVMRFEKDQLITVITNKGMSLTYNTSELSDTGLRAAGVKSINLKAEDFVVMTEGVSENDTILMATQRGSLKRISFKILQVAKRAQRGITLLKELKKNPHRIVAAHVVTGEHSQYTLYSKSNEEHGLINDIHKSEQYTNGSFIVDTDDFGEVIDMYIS
Topoisomerase IV, sequence (P0C1S7 whole entry): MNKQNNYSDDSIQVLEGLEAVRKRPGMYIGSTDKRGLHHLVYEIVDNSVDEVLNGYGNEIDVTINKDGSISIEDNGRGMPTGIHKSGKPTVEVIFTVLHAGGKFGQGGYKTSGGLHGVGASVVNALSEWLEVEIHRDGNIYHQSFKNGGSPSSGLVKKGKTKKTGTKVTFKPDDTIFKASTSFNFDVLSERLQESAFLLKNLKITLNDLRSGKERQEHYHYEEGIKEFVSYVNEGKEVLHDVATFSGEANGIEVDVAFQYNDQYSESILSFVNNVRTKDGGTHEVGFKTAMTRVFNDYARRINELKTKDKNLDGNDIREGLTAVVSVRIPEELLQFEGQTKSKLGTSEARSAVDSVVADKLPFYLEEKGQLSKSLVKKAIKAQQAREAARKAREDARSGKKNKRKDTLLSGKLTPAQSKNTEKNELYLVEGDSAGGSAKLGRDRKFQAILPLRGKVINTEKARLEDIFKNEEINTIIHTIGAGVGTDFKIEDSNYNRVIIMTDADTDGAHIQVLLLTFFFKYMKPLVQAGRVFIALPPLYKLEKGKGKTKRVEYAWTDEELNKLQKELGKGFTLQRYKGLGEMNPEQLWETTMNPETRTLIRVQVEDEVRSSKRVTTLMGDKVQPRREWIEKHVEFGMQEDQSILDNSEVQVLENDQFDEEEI

Compound `CCNC(=O)Nc1nc2cc(-c3cnc(C(C)(C)O)nc3)c(F)c([C@H]3CCCO3)c2[nH]1` has a Papp A→B [1] of 9.5 ×10⁻⁶ cm/s, a Ki (Topoisomerase IV) of 12 nM and an MIC (Staphylococcus aureus [2]) of 0.016 µg/mL (≈ 0.0373 µM). It also gave an MIC (Staphylococcus aureus [3]) of 0.06 µg/mL (≈ 0.14 µM), a Ki (DNA gyrase) of less than 9 nM and a Papp B→A [4] of 16.3 ×10⁻⁶ cm/s. The Drug uptake (Plasma [5]) was “Active”, the MIC (Streptococcus pneumoniae) was no more than 0.008 µg/mL and the Drug uptake (Plasma [6]) was “Active”. For the same compound, the Drug uptake (Plasma [7]) was “Active”, the Drug uptake (Plasma [8]) was “Active” and the Drug uptake (Plasma [9]) was “Active”. For the same compound, the Drug uptake (Plasma [10]) was “Active”, the MIC (Staphylococcus aureus [11]) was 0.06 µg/mL (≈ 0.14 µM) and the MIC (Enterococcus faecium) was 0.063 µg/mL (≈ 0.147 µM). The MIC (Enterococcus faecalis) was 0.016 µg/mL (≈ 0.0373 µM).
Compound `CCNC(=O)Nc1nc2cc(-c3cnc(C(C)(C)OP(=O)(O)O)nc3)c(F)c([C@H]3CCCO3)c2[nH]1` has a Vmax [12] greater than 1000 pmol/min/mg, a Km [13] of 122 µM and a Vmax [13] of 25.2 pmol/min/mg. For the same compound, the Drug metabolism (Plasma [14]) was “metabolite_detected”, the Papp (MDCK [15]) was “impermeable” and the Ki (Topoisomerase IV) was 30 nM. It also gave an MIC (Staphylococcus aureus [2]) of 8 µg/mL (≈ 15.7 µM), a Km [16] of 5180 µM and a Vmax [16] of 1974 pmol/min/mg. The Drug metabolism (Plasma [17]) was “metabolite_detected”, the Drug metabolism (Plasma [18]) was “metabolite_detected” and the Activity (Staphylococcus aureus [3]) was “Dose-dependent effect”. For the same compound, the Ki (DNA gyrase) was less than 9 nM, the Papp (MDCK [19]) was “impermeable” and the MIC (Streptococcus pneumoniae) was 0.25 µg/mL (≈ 0.492 µM). For the same compound, the Activity (Staphylococcus aureus [20]) was greater than 3 deltalog10CFU, the Km (Liver [21]) was 256 µM and the Vmax (Liver [21]) was 19.3 pmol/min/mg. The Drug metabolism (Plasma [22]) was “metabolite_detected”, the Km (Intestine) was 736 µM and the Vmax (Intestine) was 958 pmol/min/mg. The Km (Liver [23]) was 49.8 µM, the Vmax (Liver [23]) was 45.5 pmol/min/mg and the Km [24] was 998 µM. For the same compound, the Vmax [24] was 1162 pmol/min/mg, the Drug metabolism (Plasma [25]) was “metabolite_detected” and the solubility [26] was 75 mg/mL (≈ 148000 µM). For the same compound, the Activity (Staphylococcus aureus [11]) was “Dose-dependent effect”, the Km (Liver [27]) was 137 µM and the Vmax (Liver [27]) was 45.8 pmol/min/mg. For the same compound, the MIC (Enterococcus faecium) was 4 µg/mL (≈ 7.87 µM), the Activity (Staphylococcus aureus [28]) was greater than 3 deltalog10CFU and the Drug metabolism (Plasma [29]) was “metabolite_detected”. The MIC (Enterococcus faecalis) was 1 µg/mL (≈ 1.97 µM).
`C[C@H]1COc2c(N3CCN(C)CC3)c(F)cc3c(=O)c(C(=O)O)cn1c23.C[C@H]1COc2c(N3CCN(C)CC3)c(F)cc3c(=O)c(C(=O)O)cn1c23.O` [LEVOFLOXACIN] showed an MIC (Staphylococcus aureus [3]) of 0.25 µg/mL and an MIC (Staphylococcus aureus [11]) of 8 µg/mL.
